# Measurements: ChEMBL document CHEMBL1649446, “Comparative antipneumococcal activities of sulopenem and other drugs” (2009)
# Legend:
# Assay type in all cases: functional
# Streptococcus pneumoniae [1] = experiment: Antimicrobial activity against Streptococcus pneumoniae 1 by time-kill analysis
# In short: (§1)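 Time-kill in cation-adjusted Mueller-Hinton broth with 5% lysed horse blood; inocula 5 × 105 to 5 × 10^6 CFU/ml; drugs at MIC, 2× and 4× MIC; 35°C shaking water bath; viable counts at 0, 3, 6, 12 and 24 h. Bactericidal if ≥3 log10 CFU/ml (99.9%) reduction from original inoculum; 90% and 99% killing also scored.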
# Streptococcus pneumoniae [2] = experiment: Antimicrobial activity against Streptococcus pneumoniae 5 by time-kill analysis; in short: as §1
# Streptococcus pneumoniae [3] = experiment: Antimicrobial activity against Streptococcus pneumoniae isolate 1147 by agar dilution method
# In short: (§2)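 Agar dilution MIC on Mueller-Hinton agar with 5% sheep blood, inocula 10^4 CFU/spot; amoxicillin-clavulanate combined 1:2; S. pneumoniae ATCC 49619 quality control each run.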
# Streptococcus pneumoniae [4] = experiment: Antimicrobial activity against Streptococcus pneumoniae isolate 3455 by agar dilution method
# Streptococcus pneumoniae [5] = experiment: Antimicrobial activity against Streptococcus pneumoniae isolate 2880 by agar dilution method; in short: as §2
# Streptococcus pneumoniae [6] = experiment: Antimicrobial activity against Streptococcus pneumoniae 9 by time-kill analysis; in short: as §1
# Streptococcus pneumoniae [7] = experiment: Antimicrobial activity against Streptococcus pneumoniae isolate 1424 by agar dilution method; in short: as §2
# Streptococcus pneumoniae [8] = experiment: Antimicrobial activity against Streptococcus pneumoniae isolate 1055 by agar dilution method
# Streptococcus pneumoniae [9] = experiment: Antimicrobial activity against Streptococcus pneumoniae isolate 1146 by agar dilution method; in short: as §2
# Streptococcus pneumoniae [10] = experiment: Antimicrobial activity against Streptococcus pneumoniae 3 by time-kill analysis
# In short: as §1, with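 “12,” for “12 and”, “=” for “if”, “drop” for “reduction”, “90%/99%/99.9%” for “90% and 99%”, “scored per strain.” for “also scored.”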
# Streptococcus pneumoniae [11] = experiment: Antimicrobial activity against Streptococcus pneumoniae isolate 3346 by agar dilution method
# Streptococcus pneumoniae [12] = experiment: Antimicrobial activity against Streptococcus pneumoniae 7 by time-kill analysis
# In short: as §1, with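 “12,” for “12 and”, “=” for “if”, “drop” for “reduction”, “90%/99%/99.9%” for “90% and 99%”, “scored per strain.” for “also scored.”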
# Streptococcus pneumoniae [13] = experiment: Antimicrobial activity against Streptococcus pneumoniae isolate 2688 by agar dilution method; in short: as §2
# Streptococcus pneumoniae [14] = experiment: Antimicrobial activity against Streptococcus pneumoniae isolate 37 by agar dilution method; in short: as §2
# Streptococcus pneumoniae [15] = experiment: Antimicrobial activity against Streptococcus pneumoniae 6 by time-kill analysis
# In short: as §1, with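 “12,” for “12 and”, “=” for “if”, “drop” for “reduction”, “90%/99%/99.9%” for “90% and 99%”, “scored per strain.” for “also scored.”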
# Streptococcus pneumoniae [16] = experiment: Antimicrobial activity against Streptococcus pneumoniae isolate 3282 by agar dilution method
# Streptococcus pneumoniae [17] = experiment: Antimicrobial activity against Streptococcus pneumoniae isolate 3791 by agar dilution method; in short: as §2
# Streptococcus pneumoniae [18] = experiment: Antimicrobial activity against Streptococcus pneumoniae isolate 3374 by agar dilution method; in short: as §2
# Streptococcus pneumoniae [19] = experiment: Antimicrobial activity against Streptococcus pneumoniae 8 by time-kill analysis
# In short: as §1, with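 “12,” for “12 and”, “=” for “if”, “drop” for “reduction”, “90%/99%/99.9%” for “90% and 99%”, “scored per strain.” for “also scored.”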
# Streptococcus pneumoniae [20] = experiment: Antimicrobial activity against Streptococcus pneumoniae isolate 2686 by agar dilution method; in short: as §2
# Streptococcus pneumoniae [21] = experiment: Antimicrobial activity against Streptococcus pneumoniae isolate 2874 by agar dilution method; in short: as §2
# Streptococcus pneumoniae [22] = experiment: Antimicrobial activity against Streptococcus pneumoniae isolate 4747 by agar dilution method; in short: as §2
# Streptococcus pneumoniae [23] = experiment: Antimicrobial activity against Streptococcus pneumoniae isolate 1564 by agar dilution method
# Streptococcus pneumoniae [24] = experiment: Antimicrobial activity against Streptococcus pneumoniae isolate 1384 by agar dilution method; in short: as §2
# Streptococcus pneumoniae [25] = experiment: Antimicrobial activity against Streptococcus pneumoniae isolate 4755 by agar dilution method; in short: as §2
# Streptococcus pneumoniae [26] = experiment: Antimicrobial activity against Streptococcus pneumoniae isolate 2617 by agar dilution method; in short: as §2
# Streptococcus pneumoniae [27] = experiment: Antimicrobial activity against penicillin-intermediate Streptococcus pneumoniae by agar dilution method
# Streptococcus pneumoniae [28] = experiment: Antimicrobial activity against Streptococcus pneumoniae 2 by time-kill analysis
# In short: as §1, with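 “12,” for “12 and”, “=” for “if”, “drop” for “reduction”, “90%/99%/99.9%” for “90% and 99%”, “scored per strain.” for “also scored.”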
# Streptococcus pneumoniae [29] = experiment: Antimicrobial activity against Streptococcus pneumoniae isolate 1397 by agar dilution method; in short: as §2
# Streptococcus pneumoniae [30] = experiment: Antimicrobial activity against Streptococcus pneumoniae 11 by time-kill analysis
# In short: as §1, with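 “12,” for “12 and”, “=” for “if”, “drop” for “reduction”, “90%/99%/99.9%” for “90% and 99%”, “scored per strain.” for “also scored.”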
# Streptococcus pneumoniae [31] = experiment: Antimicrobial activity against Streptococcus pneumoniae isolate 3263 by agar dilution method
# Streptococcus pneumoniae [32] = experiment: Antimicrobial activity against Streptococcus pneumoniae 10 by time-kill analysis
# In short: as §1, with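 “12,” for “12 and”, “=” for “if”, “drop” for “reduction”, “90%/99%/99.9%” for “90% and 99%”, “scored per strain.” for “also scored.”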
# Streptococcus pneumoniae [33] = experiment: Antimicrobial activity against Streptococcus pneumoniae isolate 3458 by agar dilution method
# Streptococcus pneumoniae [34] = experiment: Antimicrobial activity against Streptococcus pneumoniae isolate 3587 by agar dilution method
# Streptococcus pneumoniae [35] = experiment: Antimicrobial activity against Streptococcus pneumoniae 4 by time-kill analysis
# In short: as §1, with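 “12,” for “12 and”, “=” for “if”, “drop” for “reduction”, “90%/99%/99.9%” for “90% and 99%”, “scored per strain.” for “also scored.”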
# Streptococcus pneumoniae [36] = experiment: Antimicrobial activity against penicillin-susceptible Streptococcus pneumoniae by agar dilution method
# Streptococcus pneumoniae [37] = experiment: Antimicrobial activity against Streptococcus pneumoniae isolate 24 by agar dilution method
# Streptococcus pneumoniae [38] = experiment: Antimicrobial activity against penicillin-resistant Streptococcus pneumoniae by agar dilution method; in short: as §2
# Streptococcus pneumoniae [39] = experiment: Antimicrobial activity against Streptococcus pneumoniae isolate 3275 by agar dilution method; in short: as §2
# Streptococcus pneumoniae [40] = experiment: Antimicrobial activity against Streptococcus pneumoniae isolate 3260 by agar dilution method
# Streptococcus pneumoniae [41] = experiment: Antimicrobial activity against Streptococcus pneumoniae isolate 3481 by agar dilution method; in short: as §2
# Streptococcus pneumoniae [42] = experiment: Antimicrobial activity against Streptococcus pneumoniae 19A by agar dilution method; in short: as §2
# Streptococcus pneumoniae [43] = experiment: Antimicrobial activity against Streptococcus pneumoniae 12 by time-kill analysis
# In short: as §1, with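 “12,” for “12 and”, “=” for “if”, “drop” for “reduction”, “90%/99%/99.9%” for “90% and 99%”, “scored per strain.” for “also scored.”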
# Streptococcus pneumoniae [44] = experiment: Antimicrobial activity against Streptococcus pneumoniae isolate 1394 by agar dilution method
# Streptococcus pneumoniae [45] = experiment: Antimicrobial activity against Streptococcus pneumoniae isolate 33 by agar dilution method; in short: as §2
# Streptococcus pneumoniae [46] = experiment: Antimicrobial activity against Streptococcus pneumoniae isolate 3412 by agar dilution method; in short: as §2
# Streptococcus pneumoniae [47] = experiment: Antimicrobial activity against Streptococcus pneumoniae isolate 3681 by agar dilution method; in short: as §2
compound,measurement,setting,value
CO/N=C(\C(=O)N[C@@H]1C(=O)N2C(C(=O)O)=C(COC(N)=O)CS[C@H]12)c1ccco1 [CEFUROXIME],MIC,Streptococcus pneumoniae [1],0.03 mg/L
same,MIC,Streptococcus pneumoniae [2],16 mg/L
same,MIC,Streptococcus pneumoniae [3],8 mg/L
same,MIC,Streptococcus pneumoniae [4],4 mg/L
same,MIC,Streptococcus pneumoniae [5],4 mg/L
same,MIC,Streptococcus pneumoniae [6],0.25 mg/L
same,MIC,Streptococcus pneumoniae [7],16 mg/L
same,MIC,Streptococcus pneumoniae [8],4 mg/L
same,MIC,Streptococcus pneumoniae [9],8 mg/L
same,MIC,Streptococcus pneumoniae [10],1 mg/L
same,MIC,Streptococcus pneumoniae [11],4 mg/L
same,MIC,Streptococcus pneumoniae [12],4 mg/L
same,MIC,Streptococcus pneumoniae [13],32 mg/L
same,MIC,Streptococcus pneumoniae [14],4 mg/L
same,MIC,Streptococcus pneumoniae [15],0.5 mg/L
same,MIC,Streptococcus pneumoniae [16],4 mg/L
same,MIC,Streptococcus pneumoniae [17],8 mg/L
same,MIC,Streptococcus pneumoniae [18],8 mg/L
same,MIC,Streptococcus pneumoniae [19],8 mg/L
same,MIC,Streptococcus pneumoniae [20],16 mg/L
same,MIC,Streptococcus pneumoniae [21],8 mg/L
same,MIC,Streptococcus pneumoniae [22],8 mg/L
same,MIC,Streptococcus pneumoniae [23],64 mg/L
same,MIC,Streptococcus pneumoniae [24],4 mg/L
same,MIC,Streptococcus pneumoniae [25],8 mg/L
same,MIC,Streptococcus pneumoniae [26],4 mg/L
same,MIC50,Streptococcus pneumoniae [27],0.25 mg/L
same,MIC90,Streptococcus pneumoniae [27],4 mg/L
same,MIC,Streptococcus pneumoniae [28],0.016 mg/L
same,MIC,Streptococcus pneumoniae [29],8 mg/L
same,MIC,Streptococcus pneumoniae [30],4 mg/L
same,MIC,Streptococcus pneumoniae [31],4 mg/L
same,MIC,Streptococcus pneumoniae [32],0.25 mg/L
same,MIC,Streptococcus pneumoniae [33],8 mg/L
same,MIC,Streptococcus pneumoniae [34],8 mg/L
same,MIC,Streptococcus pneumoniae [35],16 mg/L
same,MIC50,Streptococcus pneumoniae [36],0.03 mg/L
same,MIC90,Streptococcus pneumoniae [36],0.125 mg/L
same,MIC,Streptococcus pneumoniae [37],2 mg/L
same,MIC50,Streptococcus pneumoniae [38],4 mg/L
same,MIC90,Streptococcus pneumoniae [38],16 mg/L
same,MIC,Streptococcus pneumoniae [39],2 mg/L
same,MIC,Streptococcus pneumoniae [40],4 mg/L
same,MIC,Streptococcus pneumoniae [41],8 mg/L
same,MIC50,Streptococcus pneumoniae [42],8 mg/L
same,MIC90,Streptococcus pneumoniae [42],16 mg/L
same,MIC,Streptococcus pneumoniae [43],4 mg/L
same,MIC,Streptococcus pneumoniae [44],16 mg/L
same,MIC,Streptococcus pneumoniae [45],4 mg/L
same,MIC,Streptococcus pneumoniae [46],4 mg/L
same,MIC,Streptococcus pneumoniae [47],4 mg/L
